Experimental data published in ChEMBL document CHEMBL4000230, “Design, synthesis and biological evaluation of regioisomers of 666-15 as inhibitors of CREB-mediated gene transcription” (Bioorg Med Chem Lett, 2017).

Tests used:
MDA-MB-231 = assay: Cytotoxicity against human MDA-MB-231 cells assessed as growth inhibition after 72 hrs by MTT assay; type: functional; conditions: MDA-MB-231, 72 h
In short: (§1)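 Growth inhibition read by MTT after 72 h incubation of the indicated cells with drug; GI50 taken from this assay.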

MDA-MB-468 = assay: Cytotoxicity against human MDA-MB-468 cells assessed as growth inhibition after 72 hrs by MTT assay; type: functional; conditions: MDA-MB-468, 72 h; in short: as §1
[1] = Inhibition of forskolin-stimulated CREB (unknown origin)-mediated gene transcription in HEK293T cells preincubated for 30 mins followed by forskolin-stimulation measured after 6 hrs by luciferase reporter gene assay; type: cell-based; conditions: Homo sapiens, HEK-293T
In short: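 HEK 293T cells transfected with a renilla luciferase reporter driven by three tandem CRE copies. Treated with increasing compound concentrations (50 nM to 50 μM) for 30 min, then forskolin (10 μM) for 6 h, then luciferase measured. Luciferase normalized to lysate protein concentration. IC50 by non-linear regression of dose-response curves.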

Row | IC50 [1] [µM] | SMILES | GI50 (MDA-MB-231) [µM] | GI50 (MDA-MB-468) [µM]
1 | 18.9 | NCCCOc1ccc2ccccc2c1C(=O)NCCOc1cc2ccccc2cc1C(=O)Nc1ccc(Cl)cc1O | 4.31 | 1.7
2 | 17.2 | NCCCOc1cc(C(=O)NCCOc2cc3ccccc3cc2C(=O)Nc2ccc(Cl)cc2O)cc2ccccc12 | 2.68 | 0.55
3 | 19 | NCCCOc1cc(C(=O)NCCOc2cc3ccccc3cc2C(=O)Nc2ccc(Cl)cc2O)c2ccccc2c1 | 3.82 | 1.65
4 | 24 | NCCCOc1c(C(=O)NCCOc2cc3ccccc3cc2C(=O)Nc2ccc(Cl)cc2O)ccc2ccccc12 | 3.12 | 1.93
